Results published in ChEMBL document CHEMBL2057168, “(1aR,5aR)1a,3,5,5a-Tetrahydro-1H-2,3-diaza-cyclopropa[a]pentalene-4-carboxylic acid (MK-1903): a potent GPR109a agonist that lowers free fatty acids in humans” (J Med Chem, 2012).
Active and inactive are the calls of the source. The rule behind the calls is not given here.

Tests used:
Rattus norvegicus = test: Dose normalized AUC in Sprague-Dawley rat at 10 mg/kg, po; type: ADME, organism-based; set-up: dose 10 mg/kg, route oral; details: in vivo
How it was run: (§1)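 Male Sprague-Dawley rats were dosed at 10 mg/kg po or 2 mg/kg iv in 80% PEG400/20% phosphate-buffered saline, fasted overnight before the oral dose. Jugular blood was sampled serially from 0.25 to 21 h over 24 h, and heparinized plasma was prepared. Drug was assayed by HPLC/MS/MS (quantitation range 1–2000 ng/mL).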

[1] = AUC (0 to 24 hrs) in human at titreated po dose administered from day 1 to 4 followed by 200 mg, po QD administered up to day 11 measured on day 11; type: ADME, organism-based; set-up: time < 24 hr, dose 200 mg, route oral; details: plasma
How it was run: (§2)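 Double-blind, placebo-controlled, randomized dose-escalation study in healthy male volunteers, six cohorts of eight (six active, two placebo). Oral dose on day 1, two-day washout, then dosing days 4–11; the 200 mg qd cohort was titrated over days 1–4. Venous blood taken predose and at 0.5–12 h on days 1, 4 and 11; plasma drug measured. τ 12 h (bid), 24 h (qd), 8 h (tid), 6 h (qid).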

Cytochrome P450 2C9 = Cytochrome P450 2C9 (Homo sapiens, UniProt P11712); test: Activity at CYP2C9; type: ADME
[2] = Plasma clearance in Sprague-Dawley rat at 2 mg/kg, iv; type: ADME, organism-based; set-up: dose 2 mg/kg, route intravenous; how it was run: as §1
[3] = Cmax in human at 50 mg, po BID administered on day 1 followed by 2-day wash out period after which dosing continued up to day 11 measured on day 4; type: ADME, organism-based; set-up: dose 50 mg, route oral; details: in vivo
How it was run: (§3)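 Healthy male volunteers took part in a double-blind, randomized, placebo-controlled dose-escalation study, with cohorts of 8 (6 on drug, 2 on placebo). Each subject got an oral dose on day 1, then a 2-day washout, then dosing on days 4–11. The 200 mg qd group was titrated over days 1–4. Venous plasma was sampled predose and 0.5–12 h postdose on days 1, 4 and 11, and predose on days 5–10 for troughs.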

[4] = Cmin in human at 175 mg, po QID administered on day 1 followed by 2-days wash out period after which dosing continued up to day 11 measured on day 4 at 6 hrs; type: ADME, organism-based; details: in vivo, read-out: Cmin; how it was run: as §3
[5] = Volume of distribution in Sprague-Dawley rat at 2 mg/kg, iv; type: ADME, organism-based; set-up: dose 2 mg/kg, route intravenous; details: in vivo
How it was run: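 Male Sprague–Dawley rats dosed iv at 2 mg/kg in 80% PEG400/20% phosphate buffered saline. Jugular vein blood was serially sampled over 24 h, and plasma was prepared from sodium heparin blood. Plasma was analysed by HPLC/MS/MS (LLOQ 1 ng/mL, ULOQ 2000 ng/mL).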

Homo sapiens [6] = test: Toxicity in human assessed as occurrence of flushing at 10 to >10 mg administered as single dose; type: organism-based; details: in vivo
How it was run: (§4)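 Healthy volunteers scored subject-reported flushing with a flushing symptoms questionnaire after single oral doses and during repeat divided daily dosing.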

[7] = Oral bioavailability in dog; type: ADME, organism-based, Canis lupus familiaris; details: in vivo
[8] = Cmax in human at 100 mg, po BID administered on day 1 followed by 2-day wash out period after which dosing continued up to day 11 measured on day 1; type: ADME, organism-based; set-up: dose 100 mg, route oral; details: in vivo; how it was run: as §2
Homo sapiens [9] = test: Antidyslipidemic activity in human assessed as decrease in free fatty acid level 150 mg, po TID administered on day 1 followed by 2-days wash out period after which dosing continued up to day 11 measured on day 4 and 11; type: functional, organism-based
How it was run: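 Healthy male volunteers in a randomized, double-blind, placebo-controlled multiple-dose study, six active and two placebo subjects per cohort. Oral dosing on day 1, two-day washout, then days 4–11, with titration over days 1–4 for the qd arm.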

[10] = Cmax in human at 175 mg, po QID administered on day 1 followed by 2-days wash out period after which dosing continued up to day 11 measured on day 4; type: ADME, organism-based; set-up: dose 175 mg, route oral; details: in vivo; how it was run: as §3
[11] = Tmax in human at 100 mg, po BID administered on day 1 followed by 2-day wash out period after which dosing continued up to day 11 measured on day 1; type: ADME, organism-based; details: in vivo; how it was run: as §3
[12] = Cmin in human at 150 mg, po TID administered on day 1 followed by 2-days wash out period after which dosing continued up to day 11 measured on day 11 at 8 hrs; type: ADME, organism-based; details: in vivo, read-out: Cmin; how it was run: as §3
Homo sapiens [13] = test: Activation of GPR109a receptor in po dosed human assessed as PGD2 metabolite level in urine; type: functional, organism-based
[14] = Cmin in human at 175 mg, po QID administered on day 1 followed by 2-days wash out period after which dosing continued up to day 11 measured on day 11 at 6 hrs; type: ADME, organism-based; details: in vivo, read-out: Cmin; how it was run: as §3
Mus musculus = test: Dose normalized Cmax in po dosed mouse; type: ADME, organism-based; details: in vivo
[15] = Tmax in human at 50 mg, po BID administered on day 1 followed by 2-day wash out period after which dosing continued up to day 11 measured on day 1; type: ADME, organism-based; details: in vivo
How it was run: (§5)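 Double-blind, placebo-controlled, randomized multiple oral dose study in healthy male volunteers (cohorts of eight; six active, two placebo). Dose given on day 1, then a two-day washout, then dosing days 4–11; for the QD arm, subjects were titrated over days 1–4. Venous plasma sampled predose and 0.5, 1, 1.5, 2, 4, 6, 8, 10, 12 h postdose on days 1, 4 and 11. Tmax reported as median (min–max).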

[16] = Tmax in human at 50 mg, po BID administered on day 1 followed by 2-day wash out period after which dosing continued up to day 11 measured on day 11; type: ADME, organism-based; details: in vivo; how it was run: as §5
[17] = Cmax in human at 100 mg, po BID administered on day 1 followed by 2-day wash out period after which dosing continued up to day 11 measured on day 4; type: ADME, organism-based; set-up: dose 100 mg, route oral; details: in vivo; how it was run: as §2
[18] = Tmax in human at 150 mg, po TID administered on day 1 followed by 2-days wash out period after which dosing continued up to day 11 measured on day 1; type: ADME, organism-based; details: in vivo; how it was run: as §5
Homo sapiens [19] = test: Toxicity in human assessed as occurrence of flushing administered as single dose; type: organism-based; details: in vivo; how it was run: as §4
[20] = Apparent half life in human at 150 mg, po BID administered on day 1 followed by 2-day wash out period after which dosing continued up to day 11 measured on day 11; type: ADME, organism-based; details: in vivo, read-out: t1/2(app) (converted); how it was run: as §2
[21] = Cmax in human at 150 mg, po BID administered on day 1 followed by 2-day wash out period after which dosing continued up to day 11 measured on day 1; type: ADME, organism-based; set-up: dose 150 mg, route oral; details: in vivo; how it was run: as §2
[22] = Apparent half life in human at titreated po dose administered from day 1 to 4 followed by 200 mg, po QD administered up to day 11 measured on day 11; type: ADME, organism-based; details: in vivo, read-out: t1/2(app) (converted); how it was run: as §2
[23] = Cmin in human at 150 mg, po BID administered on day 1 followed by 2-day wash out period after which dosing continued up to day 11 measured on day 4 at 12 hrs; type: ADME, organism-based; details: in vivo, read-out: Cmin; how it was run: as §3
[24] = Cmin in human at 150 mg, po TID administered on day 1 followed by 2-days wash out period after which dosing continued up to day 11 measured on day 4 at 8 hrs; type: ADME, organism-based; details: in vivo, read-out: Cmin; how it was run: as §3
[25] = AUC (0 to 24 hrs) in human at titreated po dose administered from day 1 to 4 followed by 200 mg, po QD administered up to day 11 measured on day 4; type: ADME, organism-based; set-up: dose 200 mg, time < 24 hr, route oral; details: plasma; how it was run: as §2
Homo sapiens [26] = test: Toxicity in human assessed as occurrence of flushing at 10 to >10 mg administered for 1 to 2 days as divided dose; type: organism-based; details: in vivo; how it was run: as §4
[27] = Cmax in human at titreated po dose administered from day 1 to 4 followed by 200 mg, po QD administered up to day 11 measured on day 11; type: ADME, organism-based; set-up: dose 200 mg, route oral; details: in vivo; how it was run: as §3

Sequence of Cytochrome P450 2C9 (P11712 whole entry): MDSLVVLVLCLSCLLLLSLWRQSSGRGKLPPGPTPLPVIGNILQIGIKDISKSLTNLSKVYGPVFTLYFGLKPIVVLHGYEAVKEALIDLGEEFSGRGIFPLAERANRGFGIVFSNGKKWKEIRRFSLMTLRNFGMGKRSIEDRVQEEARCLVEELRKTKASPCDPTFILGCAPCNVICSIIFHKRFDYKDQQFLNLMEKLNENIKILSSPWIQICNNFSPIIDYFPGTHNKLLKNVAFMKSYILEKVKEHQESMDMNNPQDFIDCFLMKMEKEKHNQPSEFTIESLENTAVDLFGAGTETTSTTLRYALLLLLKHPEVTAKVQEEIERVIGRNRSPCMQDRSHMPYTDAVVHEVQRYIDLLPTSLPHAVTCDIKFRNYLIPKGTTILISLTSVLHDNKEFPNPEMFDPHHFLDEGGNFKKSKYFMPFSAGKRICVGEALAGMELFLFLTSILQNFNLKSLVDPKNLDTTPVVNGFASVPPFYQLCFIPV

SMILES: O=C(O)c1n[nH]c2c1C[C@H]1C[C@@H]21
- AUC/dose (Rattus norvegicus): 5.1 µM·kg·h/mg
- AUC at 24 h [1]: 0.119 µM·h
- Activity (Cytochrome P450 2C9): Not Active
- clearance [2]: 17 mL/min/kg
- Cmax [3]: 12.3 nM
- concentration at 6 h [4]: 2.92 nM
- Vd [5]: 0.53 L/kg
- Activity (Homo sapiens [6]): Toxic
- bioavailability [7]: 100%
- Cmax [8]: 31.5 nM
- Activity (Homo sapiens [9]): Active
- Cmax [10]: 49.9 nM
- Tmax [11]: 1 h
- concentration at 8 h [12]: 0.708 nM
- Activity (Homo sapiens [13]): Dose-dependent effect
- concentration at 6 h [14]: 2.86 nM
- Cmax/dose (Mus musculus): 3.5 µM·kg/mg
- Tmax [15]: 1 h
- Tmax [16]: 0.5 h
- Cmax [17]: 33.1 nM
- Tmax [18]: 0.5 h
- Activity (Homo sapiens [19]): Dose-dependent effect
- half-life [20]: 8.9 h
- Cmax [21]: 41.2 nM
- half-life [22]: 4.6 h
- concentration at 12 h [23]: 0.241 nM
- concentration at 8 h [24]: 0.583 nM
- AUC at 24 h [25]: 0.114 µM·h
- Activity (Homo sapiens [26]): Non-toxic
- Cmax [27]: 49.8 nM
